In ChEMBL document CHEMBL4715736, “Identification of anticancer agents based on the thieno[2,3-b]pyridine and 1H-pyrazole molecular scaffolds” (2016):

Legend:
Type in all cases: functional
NCI/ADR-RES = test: Growth inhibition of human NCI/ADR-RES cells assessed as cell growth at 0.01 uM incubated for 48 hrs by sulforhodamine B assay relative to control; details: read-out: Activity
IGROV-1 = test: Growth inhibition of human IGROV-1 cells assessed as cell growth at 0.01 uM incubated for 48 hrs by sulforhodamine B assay relative to control; details: read-out: Activity
SF-539 = test: Growth inhibition of human SF-539 cells assessed as cell growth at 0.01 uM incubated for 48 hrs by sulforhodamine B assay relative to control; details: read-out: Activity
UACC-62 = test: Growth inhibition of human UACC-62 cells assessed as cell growth at 0.01 uM incubated for 48 hrs by sulforhodamine B assay relative to control; details: read-out: Activity
PC-3 = test: Growth inhibition of human PC-3 cells assessed as cell growth at 0.01 uM incubated for 48 hrs by sulforhodamine B assay relative to control; details: read-out: Activity
RXF 393 = test: Growth inhibition of human RXF 393 cells assessed as cell growth at 100 uM incubated for 48 hrs by sulforhodamine B assay relative to control; details: read-out: Activity
SNB-75 = test: Growth inhibition of human SNB-75 cells assessed as cell growth at 1 uM incubated for 48 hrs by sulforhodamine B assay relative to control; details: read-out: Activity
HCT-15 [1] = test: Growth inhibition of human HCT-15 cells assessed as cell growth at 0.01 uM incubated for 48 hrs by sulforhodamine B assay relative to control; details: read-out: Activity
OVCAR-4 = test: Growth inhibition of human OVCAR-4 cells assessed as cell growth at 0.1 uM incubated for 48 hrs by sulforhodamine B assay relative to control; details: read-out: Activity
MCF7 = test: Growth inhibition of human MCF7 cells assessed as cell growth at 0.01 uM incubated for 48 hrs by sulforhodamine B assay relative to control; details: read-out: Activity
U-251 = test: Growth inhibition of human U-251 cells assessed as cell growth at 0.01 uM incubated for 48 hrs by sulforhodamine B assay relative to control; details: read-out: Activity
OVCAR-3 = test: Growth inhibition of human OVCAR-3 cells incubated for 48 hrs by sulforhodamine B assay; details: for CC50: read-out: LC50 (the source's name)
Procedure, shortened: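 NCI DTP 60-line human tumour panel. Dose-response curves were run only for ligands active in the initial 10 µM screen. GI50 (concentration giving 50% of maximal inhibition of proliferation) and TGI (concentration giving total growth inhibition) were derived from these curves.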

DU-145 [2] = test: Growth inhibition of human DU-145 cells assessed as cell growth at 100 uM incubated for 48 hrs by sulforhodamine B assay relative to control; details: read-out: Activity
Procedure, shortened: (§1)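 NCI Developmental Therapeutics Program NCI60 panel. Compounds that were active in the 10 µM one-dose screen went on to dose–response testing. Growth at each concentration is expressed relative to untreated control (100%). GI50 (concentration giving 50% of maximal inhibition of proliferation) and TGI (concentration giving total growth inhibition) were derived from the curves.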

BT-549 = test: Growth inhibition of human BT-549 cells incubated for 48 hrs by sulforhodamine B assay; details: for CC50: read-out: LC50 (the source's name); procedure, shortened: as §1
NCI-H226 = test: Growth inhibition of human NCI-H226 cells assessed as cell growth at 100 uM incubated for 48 hrs by sulforhodamine B assay relative to control; details: read-out: Activity
COLO 205 = test: Growth inhibition of human COLO 205 cells assessed as cell growth at 0.1 uM incubated for 48 hrs by sulforhodamine B assay relative to control; details: read-out: Activity; procedure, shortened: as §1
T47D = test: Growth inhibition of human T47D cells assessed as cell growth at 100 uM incubated for 48 hrs by sulforhodamine B assay relative to control; details: read-out: Activity
SW-620 [3] = test: Growth inhibition of human SW-620 cells assessed as cell growth at 100 uM incubated for 48 hrs by sulforhodamine B assay relative to control; details: read-out: Activity
OVCAR-8 [4] = test: Growth inhibition of human OVCAR-8 cells assessed as cell growth at 100 uM incubated for 48 hrs by sulforhodamine B assay relative to control; details: read-out: Activity
CCRF-CEM = test: Growth inhibition of human CCRF-CEM cells assessed as cell growth at 1 uM incubated for 48 hrs by sulforhodamine B assay relative to control; details: read-out: Activity; procedure, shortened: as §1
SW-620 [5] = test: Growth inhibition of human SW-620 cells assessed as cell growth at 1 uM incubated for 48 hrs by sulforhodamine B assay relative to control; details: read-out: Activity
NCI-H322M = test: Growth inhibition of human NCI-H322M cells assessed as cell growth at 0.1 uM incubated for 48 hrs by sulforhodamine B assay relative to control; details: read-out: Activity
SK-MEL-5 = test: Growth inhibition of human SK-MEL-5 cells assessed as cell growth at 1 uM incubated for 48 hrs by sulforhodamine B assay relative to control; details: read-out: Activity
DU-145 [6] = test: Growth inhibition of human DU-145 cells assessed as cell growth at 1 uM incubated for 48 hrs by sulforhodamine B assay relative to control; details: read-out: Activity; procedure, shortened: as §1
OVCAR-5 = test: Growth inhibition of human OVCAR-5 cells assessed as cell growth at 1 uM incubated for 48 hrs by sulforhodamine B assay relative to control; details: read-out: Activity
KM12 [7] = test: Growth inhibition of human KM12 cells assessed as cell growth at 0.1 uM incubated for 48 hrs by sulforhodamine B assay relative to control; details: read-out: Activity
HCC 2998 = test: Growth inhibition of human HCC 2998 cells assessed as cell growth at 0.01 uM incubated for 48 hrs by sulforhodamine B assay relative to control; details: read-out: Activity; procedure, shortened: as §1
MOLT-4 = test: Growth inhibition of human MOLT-4 cells assessed as cell growth at 0.1 uM incubated for 48 hrs by sulforhodamine B assay relative to control; details: read-out: Activity
HT-29 = test: Growth inhibition of human HT-29 cells assessed as cell growth at 0.1 uM incubated for 48 hrs by sulforhodamine B assay relative to control; details: read-out: Activity
KM12 [8] = test: Growth inhibition of human KM12 cells assessed as cell growth at 0.01 uM incubated for 48 hrs by sulforhodamine B assay relative to control; details: read-out: Activity
HCT-15 [9] = test: Growth inhibition of human HCT-15 cells assessed as cell growth at 100 uM incubated for 48 hrs by sulforhodamine B assay relative to control; details: read-out: Activity
KM12 [10] = test: Growth inhibition of human KM12 cells assessed as cell growth at 100 uM incubated for 48 hrs by sulforhodamine B assay relative to control; details: read-out: Activity
OVCAR-8 [11] = test: Growth inhibition of human OVCAR-8 cells assessed as cell growth at 0.01 uM incubated for 48 hrs by sulforhodamine B assay relative to control; details: read-out: Activity
SK-MEL-28 = test: Growth inhibition of human SK-MEL-28 cells assessed as cell growth at 1 uM incubated for 48 hrs by sulforhodamine B assay relative to control; details: read-out: Activity
SN12C = test: Growth inhibition of human SN12C cells assessed as cell growth at 0.01 uM incubated for 48 hrs by sulforhodamine B assay relative to control; details: read-out: Activity
Malme-3M = test: Growth inhibition of human Malme-3M cells assessed as cell growth at 1 uM incubated for 48 hrs by sulforhodamine B assay relative to control; details: read-out: Activity
786-0 = test: Growth inhibition of human 786-0 cells incubated for 48 hrs by sulforhodamine B assay; details: for CC50: read-out: LC50 (the source's name); procedure, shortened: as §1

## Nc1c(C(=O)Nc2ccccc2)sc2nc3c(cc12)CN(Cc1ccccc1)CC3
NCI/ADR-RES
  growth at 0.01 µM: 103%
IGROV-1
  growth at 0.01 µM: 95%
SF-539
  growth at 0.01 µM: 96%
UACC-62
  growth at 0.01 µM: 95%
PC-3
  growth at 0.01 µM: 95%
RXF 393
  growth at 100 µM: -5%
SNB-75
  growth at 1 µM: 64%
HCT-15 [1]
  growth at 0.01 µM: 102%
OVCAR-4
  growth at 0.1 µM: 91%
MCF7
  growth at 0.01 µM: 93%
U-251
  growth at 0.01 µM: 98%
OVCAR-3
  GI50: 11.4 µM
  TGI: > 100 µM
  CC50: > 100 µM
DU-145 [2]
  growth at 100 µM: 16%
BT-549
  GI50: 16.8 µM
  TGI: 92.3 µM
  CC50: > 100 µM
NCI-H226
  growth at 100 µM: 19%
COLO 205
  growth at 0.1 µM: 94%
T47D
  growth at 100 µM: 19%
SW-620 [3]
  growth at 100 µM: 23%
OVCAR-8 [4]
  growth at 100 µM: 18%
CCRF-CEM
  growth at 1 µM: 92%
SW-620 [5]
  growth at 1 µM: 86%
NCI-H322M
  growth at 0.1 µM: 93%
SK-MEL-5
  growth at 1 µM: 95%
DU-145 [6]
  growth at 1 µM: 74%
OVCAR-5
  growth at 1 µM: 93%
KM12 [7]
  growth at 0.1 µM: 95%
HCC 2998
  growth at 0.01 µM: 90%
MOLT-4
  growth at 0.1 µM: 95%
HT-29
  growth at 0.1 µM: 101%
KM12 [8]
  growth at 0.01 µM: 100%
HCT-15 [9]
  growth at 100 µM: 25%
KM12 [10]
  growth at 100 µM: 25%
OVCAR-8 [11]
  growth at 0.01 µM: 100%
SK-MEL-28
  growth at 1 µM: 94%
SN12C
  growth at 0.01 µM: 94%
Malme-3M
  growth at 1 µM: 87%
786-0
  GI50: 13 µM
  TGI: > 100 µM
  CC50: > 100 µM

## Cc1cccc(NC(=O)c2sc3nc4c(cc3c2N)C(=O)CCC4)c1
NCI/ADR-RES
  growth at 0.01 µM: 98%
IGROV-1
  growth at 0.01 µM: 100%
SF-539
  growth at 0.01 µM: 90%
UACC-62
  growth at 0.01 µM: 94%
PC-3
  growth at 0.01 µM: 95%
RXF 393
  growth at 100 µM: 5%
SNB-75
  growth at 1 µM: 6%
HCT-15 [1]
  growth at 0.01 µM: 88%
OVCAR-4
  growth at 0.1 µM: 82%
MCF7
  growth at 0.01 µM: 86%
U-251
  growth at 0.01 µM: 96%
OVCAR-3
  GI50: 0.256 µM
  TGI: 1.66 µM
  CC50: ≥ 100 µM
DU-145 [2]
  growth at 100 µM: -34%
BT-549
  TGI: ≥ 100 µM
  CC50: > 100 µM
NCI-H226
  growth at 100 µM: -15%
COLO 205
  growth at 0.1 µM: 78%
T47D
  growth at 100 µM: -2%
SW-620 [3]
  growth at 100 µM: 3%
OVCAR-8 [4]
  growth at 100 µM: -30%
CCRF-CEM
  growth at 1 µM: 31%
SW-620 [5]
  growth at 1 µM: 19%
NCI-H322M
  growth at 0.1 µM: 84%
SK-MEL-5
  growth at 1 µM: 16%
DU-145 [6]
  growth at 1 µM: 3%
OVCAR-5
  growth at 1 µM: 44%
KM12 [7]
  growth at 0.1 µM: 65%
HCC 2998
  growth at 0.01 µM: 97%
MOLT-4
  growth at 0.1 µM: 95%
HT-29
  growth at 0.1 µM: 70%
KM12 [8]
  growth at 0.01 µM: 95%
HCT-15 [9]
  growth at 100 µM: 5%
KM12 [10]
  growth at 100 µM: -58%
OVCAR-8 [11]
  growth at 0.01 µM: 100%
SK-MEL-28
  growth at 1 µM: 47%
SN12C
  growth at 0.01 µM: 95%
Malme-3M
  growth at 1 µM: 36%
786-0
  GI50: 0.404 µM
  TGI: ≥ 100 µM
  CC50: ≥ 100 µM

## COc1cccc(NC(=O)c2sc3nc4c(cc3c2N)CN(Cc2ccccc2)CC4)c1
NCI/ADR-RES
  growth at 0.01 µM: 102%
IGROV-1
  growth at 0.01 µM: 101%
SF-539
  growth at 0.01 µM: 86%
UACC-62
  growth at 0.01 µM: 94%
PC-3
  growth at 0.01 µM: 94%
RXF 393
  growth at 100 µM: -49%
SNB-75
  growth at 1 µM: 77%
HCT-15 [1]
  growth at 0.01 µM: 92%
OVCAR-4
  growth at 0.1 µM: 93%
MCF7
  growth at 0.01 µM: 88%
U-251
  growth at 0.01 µM: 99%
OVCAR-3
  GI50: 7.53 µM
  TGI: 26.9 µM
  CC50: 79.8 µM
DU-145 [2]
  growth at 100 µM: -61%
BT-549
  GI50: 2.83 µM
  TGI: 26.2 µM
  CC50: > 100 µM
NCI-H226
  growth at 100 µM: -29%
COLO 205
  growth at 0.1 µM: 98%
T47D
  growth at 100 µM: -19%
SW-620 [3]
  growth at 100 µM: -5%
OVCAR-8 [4]
  growth at 100 µM: -2%
CCRF-CEM
  growth at 1 µM: 82%
SW-620 [5]
  growth at 1 µM: 57%
NCI-H322M
  growth at 0.1 µM: 96%
SK-MEL-5
  growth at 1 µM: 58%
DU-145 [6]
  growth at 1 µM: 95%
OVCAR-5
  growth at 1 µM: 95%
KM12 [7]
  growth at 0.1 µM: 98%
HCC 2998
  growth at 0.01 µM: 97%
MOLT-4
  growth at 0.1 µM: 104%
HT-29
  growth at 0.1 µM: 103%
KM12 [8]
  growth at 0.01 µM: 100%
HCT-15 [9]
  growth at 100 µM: 6%
KM12 [10]
  growth at 100 µM: -37%
OVCAR-8 [11]
  growth at 0.01 µM: 99%
SK-MEL-28
  growth at 1 µM: 68%
SN12C
  growth at 0.01 µM: 95%
Malme-3M
  growth at 1 µM: 57%
786-0
  GI50: 3.61 µM
  TGI: 20.8 µM
  CC50: > 100 µM
